Laboratory results taken from ChEMBL document CHEMBL1142410, “Stagonolides B-F, nonenolides produced by Stagonospora cirsii, a potential mycoherbicide of Cirsium arvense” (J Nat Prod, 2008).

Legend:
Assay type in all cases: functional
Cirsium arvense = assay: Phytotoxicity against Cirsium arvense at 1 mg/ml by leaf disk puncture assay
Summary of the method: (§1)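 Leaf disks wounded centrally with a needle, kept on moistened filter paper in closed boxes. Compound dissolved in MeOH, diluted with distilled water to 1 mg/mL final (2% v/v MeOH; MeOH-only control); 10 μL drop applied at the wound. Incubated 48 h under cycles of 8 h dark at 20 °C and 16 h light at 24 °C; necrotic area then measured.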

Sonchus arvensis = assay: Phytotoxicity against Sonchus arvensis at 1 mg/ml by leaf disk puncture assay; summary of the method: as §1
Colpoda steinii = assay: Phytotoxicity against Colpoda stenii at 0.05 mg/ml after 3 hrs; settings: Colpoda steini, in the assay text read “Zootoxicity” for “Phytotoxicity”
Summary of the method: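 Dried Colpoda steinii culture (~5000 cells per mL) revived in Lozina-Lozinskogo medium, 24 h at 25 °C. Compound in 4% EtOH mixed 1:1 v/v with the suspension, 0.05 mg/mL final; 4% EtOH control. Immobile cells (%) counted over 3–180 min. Full immobilisation within 3 min scored as strong toxicity; loss of motility at ≥180 min scored as medium.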

Structure (SMILES): C[C@@H]1C/C=C/[C@@H](O)CCCC(=O)O1
- Activity (Cirsium arvense): Not toxic
- Activity (Sonchus arvensis): Not toxic

Structure (SMILES): C[C@@H]1C[C@H](O)/C=C/[C@@H](O)CCC(=O)O1
- Activity (Colpoda steinii): Not toxic
- Activity (Cirsium arvense): Not toxic
- Activity (Sonchus arvensis): Not toxic

Structure (SMILES): CCC[C@H]1OC(=O)CCC/C=C/C(=O)[C@@H]1O
- Activity (Colpoda steinii): Not toxic
- Activity (Cirsium arvense): Toxic
- Activity (Sonchus arvensis): Toxic

Structure (SMILES): CCC[C@H]1OC(=O)CC[C@@H](O)/C=C/[C@H](O)[C@@H]1O
- Activity (Cirsium arvense): Not toxic
- Activity (Sonchus arvensis): Not toxic

Structure (SMILES): C[C@@H]1CC[C@@H](O)/C=C/C=C\C(=O)O1
- Activity (Cirsium arvense): Not toxic
- Activity (Sonchus arvensis): Not toxic

Structure (SMILES): C[C@@H]1OC(=O)CC[C@H](O)/C=C/[C@@H]2O[C@H]12
- Activity (Cirsium arvense): Not toxic
- Activity (Sonchus arvensis): Not toxic
